Reference: ChEMBL document CHEMBL4052798, “Design, synthesis and biological evaluation of indole derivatives as Vif inhibitors” (Bioorg Med Chem Lett, 2017)
Active and inactive are the calls of the source. No cut-off for these calls is given here.

Test system: Human immunodeficiency virus 1
Assay: Inhibition of doxycycline-induced HIV1 Vif expressed in TREX-hVif-15 cells co-expressing EYFP-N1-tagged human A3G assessed as restoration of Vif-induced A3G degradation level at 20 uM after 48 hrs by Western blot analysis
Format: cell-based
Procedure, shortened: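 TREX-hvif-15 cells were transfected with EYFP-N1-hA3G, and Vif was induced with 0.1 μg/mL Dox. Cells were treated with or without compound at 20 μM. A3G and Vif protein levels were detected by western blot, and A3G restoration was graded qualitatively, lowest to high.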

Question: For `O=C(O)Cc1ccc(-c2ccc3[nH]ccc3c2)cc1`, which inhibition is on record?
Answer: inactive

Question: How did the inhibition turn out when `CS(=O)(=O)c1ccc(-c2ccc3[nH]ccc3c2)cc1` was run?
Answer: Active

Question: Which inhibition does the source give for `O=Cc1ccccc1-c1ccc2[nH]ccc2c1` here?
Answer: inactive

Question: For `O=Cc1cccc(-c2ccc3[nH]ccc3c2)n1`, which inhibition is on record?
Answer: Active

Question: How did the inhibition turn out when `c1ccc(-c2ccc3[nH]ccc3c2)nc1` was run?
Answer: inactive

Question: Which inhibition does the source give for `Nc1ncccc1-c1ccc2[nH]ccc2c1` here?
Answer: Active

Question: How did the inhibition turn out when `O=C(O)c1ccc(-c2ccc3[nH]ccc3c2)nc1` was run?
Answer: Active

Question: How did the inhibition turn out when `NC(=O)c1cncc(-c2ccc3[nH]ccc3c2)c1` was run?
Answer: Active

Question: With `O=Cc1cccc(-c2ccc3[nH]ccc3c2)c1` as the compound, how does the inhibition read?
Answer: Active

Question: Which inhibition does the source give for `Nc1ccc(-c2ccc3[nH]ccc3c2)cn1` here?
Answer: Active

Question: Which inhibition does the source give for `N#Cc1ccccc1-c1ccc2[nH]ccc2c1` here?
Answer: inactive

Question: How did the inhibition turn out when `Nc1cccc(-c2ccc3[nH]ccc3c2)n1` was run?
Answer: Active

Question: With `O=Cc1ccc(-c2ccc3[nH]ccc3c2)cc1` as the compound, how does the inhibition read?
Answer: inactive

Question: `O=C(O)c1ccc(-c2ccc3[nH]ccc3c2)cc1` was tested. Which inhibition did it give?
Answer: Active

Question: `O=Cc1ccc(-c2ccc3[nH]ccc3c2)nc1` was tested. Which inhibition did it give?
Answer: inactive

Question: For `Nc1cccnc1-c1ccc2[nH]ccc2c1`, which inhibition is on record?
Answer: Active

Question: For `O=C(O)c1ccnc(-c2ccc3[nH]ccc3c2)c1`, which inhibition is on record?
Answer: Active

Question: Which inhibition does the source give for `COc1ccc(-c2ccc3[nH]ccc3c2)cn1` here?
Answer: Active

Question: How did the inhibition turn out when `NC(=O)c1ccnc(-c2ccc3[nH]ccc3c2)c1` was run?
Answer: inactive

Question: With `NC(=O)c1ccc(-c2ccc3[nH]ccc3c2)nc1` as the compound, how does the inhibition read?
Answer: Active

Test system: Human immunodeficiency virus 1
Assay: Inhibition of doxycycline-induced HIV1 Vif expressed in TREX-hVif-15 cells co-expressing EYFP-N1-tagged human A3G assessed as reduction in Vif-mediated A3G degradation by measuring fold change in mean fluorescence intensity at 50 uM by flow cytometric method
Format: cell-based
Procedure, shortened: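 TREX-hvif-15 cells with Tet-On-regulated Vif were transfected with EYFP-N1-hA3G, and Vif was induced with 1 μg/mL Dox. Compounds were tested at 50 µM. A3G-EYFP mean fluorescence intensity was expressed as fold change and scored as: no or <1-fold; 1–2; 2–3; >3. Reference groups were A3G⁺/Vif⁻ and A3G⁺/Vif⁺.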

Question: `O=C(O)Cc1ccc(-c2ccc3[nH]ccc3c2)cc1` was tested. Which fold change (FC) did it give?
Answer: < 1

Question: How did the fold change (FC) turn out when `CS(=O)(=O)c1ccc(-c2ccc3[nH]ccc3c2)cc1` was run?
Answer: 2 to 3

Question: For `O=Cc1ccccc1-c1ccc2[nH]ccc2c1`, which fold change (FC) is on record?
Answer: 1 to 2

Question: How did the fold change (FC) turn out when `O=Cc1cccc(-c2ccc3[nH]ccc3c2)n1` was run?
Answer: 1 to 2

Question: `c1ccc(-c2ccc3[nH]ccc3c2)nc1` was tested. Which fold change (FC) did it give?
Answer: < 1

Question: With `Nc1ncccc1-c1ccc2[nH]ccc2c1` as the compound, how does the fold change (FC) read?
Answer: 1 to 2

Question: With `O=C(O)c1ccc(-c2ccc3[nH]ccc3c2)nc1` as the compound, how does the fold change (FC) read?
Answer: > 3

Question: `NC(=O)c1cncc(-c2ccc3[nH]ccc3c2)c1` was tested. Which fold change (FC) did it give?
Answer: 1 to 2

Question: With `O=Cc1cccc(-c2ccc3[nH]ccc3c2)c1` as the compound, how does the fold change (FC) read?
Answer: 1 to 2

Question: With `Nc1ccc(-c2ccc3[nH]ccc3c2)cn1` as the compound, how does the fold change (FC) read?
Answer: 2 to 3

Question: `N#Cc1ccccc1-c1ccc2[nH]ccc2c1` was tested. Which fold change (FC) did it give?
Answer: < 1

Question: For `Nc1cccc(-c2ccc3[nH]ccc3c2)n1`, which fold change (FC) is on record?
Answer: 1 to 2

Question: Which fold change (FC) does the source give for `O=Cc1ccc(-c2ccc3[nH]ccc3c2)cc1` here?
Answer: < 1

Question: For `O=C(O)c1ccc(-c2ccc3[nH]ccc3c2)cc1`, which fold change (FC) is on record?
Answer: 2 to 3

Question: Which fold change (FC) does the source give for `O=Cc1ccc(-c2ccc3[nH]ccc3c2)nc1` here?
Answer: < 1

Question: How did the fold change (FC) turn out when `Nc1cccnc1-c1ccc2[nH]ccc2c1` was run?
Answer: 2 to 3

Question: How did the fold change (FC) turn out when `O=C(O)c1ccnc(-c2ccc3[nH]ccc3c2)c1` was run?
Answer: 2 to 3

Question: For `COc1ccc(-c2ccc3[nH]ccc3c2)cn1`, which fold change (FC) is on record?
Answer: 1 to 2

Question: For `NC(=O)c1ccnc(-c2ccc3[nH]ccc3c2)c1`, which fold change (FC) is on record?
Answer: 2 to 3

Question: `NC(=O)c1ccc(-c2ccc3[nH]ccc3c2)nc1` was tested. Which fold change (FC) did it give?
Answer: 2 to 3
